How the values were obtained:
estrogenic potency = conditions: cited from earlier work
β-glucuronidase = test: β-Glucuronidase inhibition assay; type: biochemical, H. pomatia; conditions: for reversibility of inhibition of β-glucuronidase: enzyme activity vs enzyme concentration at four inhibitor concentrations
Method in brief: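 H. pomatia β-glucuronidase (type H-1), stock 10 U/mL in 0.5 M Tris-HCl pH 7.0. Incubated 1 h at 37 °C in 0.1 M phosphate buffer pH 7.0 with pNPG (5 mM stock) and test compound or water control. Stopped with 0.5 M NaOH; pNP read at 400 nm. Final H2O2 1–10,000 μM; NaClO and PAA 1–1000 μM. Triplicates; % inhibition relative to control without test compound.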

arylsulfatase = test: Arylsulfatase inhibition assay; type: biochemical, Helix pomatia; conditions: for type of inhibition of arylsulfatase: Lineweaver–Burk plot; for reversibility of inhibition of arylsulfatase: enzyme activity vs enzyme concentration at four inhibitor concentrations

CCCCC(CC)COC(=O)c1ccccc1C(=O)OCC(CC)CCCC (stereo not shown) [DEHP, di-2-(ethylhexyl) phthalate]
estrogenic potency (estrogenic potency): 10^–7

OO [H2O2, hydrogen peroxide]
inhibition on β-glucuronidase (in words) (β-glucuronidase; pH 7.0, tested 1-10,000 μM): no inhibition
type of inhibition of arylsulfatase (arylsulfatase): competitive
reversibility of inhibition of arylsulfatase (arylsulfatase): reversible
inhibition of arylsulfatase under weak alkaline condition (in words) (arylsulfatase; pH 8): reduced inhibition
differences in the inhibition of arylsulfatase across pH (in words) (arylsulfatase; pH range of 5–7): no significant differences

OCl [hypochlorite]
reversibility of inhibition of β-glucuronidase (β-glucuronidase): irreversible
reversibility of inhibition of arylsulfatase (arylsulfatase): irreversible
IC50 (arylsulfatase; read-out: IC50 on arylsulfatase at pH 5.0, pH 5.0): 7.64 ± 0.61 µM

CC(=O)OO [PAA, peracetic acid]
type of inhibition of β-glucuronidase (β-glucuronidase; Lineweaver–Burk plot): noncompetitive
reversibility of inhibition of β-glucuronidase (β-glucuronidase): reversible
maximum inhibition degree on β-glucuronidase (β-glucuronidase; pH 7.0, tested up to 1000 μM): about 60%
type of inhibition of arylsulfatase (arylsulfatase): noncompetitive
reversibility of inhibition of arylsulfatase (arylsulfatase): reversible
inhibition of arylsulfatase at pH 8 (in words) (arylsulfatase; pH 8, concentration below 1 mM): nearly no inhibition

[Cd] [cadmium]
estrogenic potency (in words) (estrogenic potency): no estrogenic potency at all

— article PMC8014925 (ACS Omega, 2021)
